{"source": "ChEMBL document CHEMBL2346654", "about": "“Discovery of biological evaluation of pyrazole/imidazole amides as mGlu5 receptor negative allosteric modulators” (Bioorg Med Chem Lett, 2013)"}
{"target": "Metabotropic glutamate receptor 5 (Homo sapiens, UniProt P41594)", "sequence (P41594 whole entry)": "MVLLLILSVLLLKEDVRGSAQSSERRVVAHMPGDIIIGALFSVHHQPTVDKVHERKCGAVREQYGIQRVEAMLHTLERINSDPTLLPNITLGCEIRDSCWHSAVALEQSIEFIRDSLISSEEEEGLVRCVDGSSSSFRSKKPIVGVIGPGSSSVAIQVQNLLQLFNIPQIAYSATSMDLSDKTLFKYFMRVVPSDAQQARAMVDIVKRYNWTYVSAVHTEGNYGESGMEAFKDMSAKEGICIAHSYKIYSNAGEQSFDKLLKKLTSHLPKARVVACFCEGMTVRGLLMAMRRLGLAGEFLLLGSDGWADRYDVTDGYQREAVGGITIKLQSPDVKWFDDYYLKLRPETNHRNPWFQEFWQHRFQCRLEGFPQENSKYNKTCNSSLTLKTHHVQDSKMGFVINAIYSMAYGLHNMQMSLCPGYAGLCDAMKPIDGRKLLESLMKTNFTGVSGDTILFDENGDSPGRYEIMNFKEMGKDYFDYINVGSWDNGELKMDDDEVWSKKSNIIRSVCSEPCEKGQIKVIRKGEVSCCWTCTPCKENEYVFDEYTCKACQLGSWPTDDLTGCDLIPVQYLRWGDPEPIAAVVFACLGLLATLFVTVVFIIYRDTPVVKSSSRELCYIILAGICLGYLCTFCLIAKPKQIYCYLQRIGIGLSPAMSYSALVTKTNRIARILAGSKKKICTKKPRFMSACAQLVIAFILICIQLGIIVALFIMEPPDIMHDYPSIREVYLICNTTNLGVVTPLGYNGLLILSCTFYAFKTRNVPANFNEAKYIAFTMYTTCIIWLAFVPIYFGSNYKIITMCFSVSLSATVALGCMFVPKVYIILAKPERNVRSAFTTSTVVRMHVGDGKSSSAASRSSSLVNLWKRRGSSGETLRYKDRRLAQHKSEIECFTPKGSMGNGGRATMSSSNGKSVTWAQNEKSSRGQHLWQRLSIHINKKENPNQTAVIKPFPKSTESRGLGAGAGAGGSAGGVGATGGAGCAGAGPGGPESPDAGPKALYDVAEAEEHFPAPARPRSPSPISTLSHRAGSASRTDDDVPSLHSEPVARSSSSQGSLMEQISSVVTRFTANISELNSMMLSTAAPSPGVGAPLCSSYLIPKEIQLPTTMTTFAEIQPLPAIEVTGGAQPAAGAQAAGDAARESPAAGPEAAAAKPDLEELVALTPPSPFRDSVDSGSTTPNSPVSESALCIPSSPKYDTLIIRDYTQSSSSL", "assay": "Negative allosteric modulation of human mGluR5 expressed in HEK293 cells assessed as calcium mobilization by FLIPR assay", "format": "functional, cell-based", "conditions": "not given", "units": {"IC50": "nM"}}
{"smiles": "Cc1cccc(NC(=O)c2nn(C)c(-c3cc(F)cc(F)c3)c2C)n1", "IC50": 5.3}
{"smiles": "Cc1cccc(NC(=O)c2nn(C)c(-c3ccc(F)c(F)c3)c2C)n1", "IC50": 4.3}
{"smiles": "Cc1nc(C(=O)Nc2ccc(F)cn2)c(C)n1-c1ccc(F)cc1", "IC50": 88.3}
{"smiles": "Cc1cccc(NC(=O)c2nn(C)c3ccccc23)n1", "IC50": "> 1000"}
{"smiles": "Cc1cccc(NC(=O)c2nn(C)c(-c3ccncc3)c2C)n1", "IC50": 71}
{"smiles": "Cc1cc(NC(=O)c2nn(C)c(-c3ccc(F)cc3)c2C)ccn1", "IC50": 94.5}
{"smiles": "Cc1c(C(=O)Nc2cccc(Cl)n2)nn(C)c1-c1ccc(F)cc1", "IC50": 16.4}
{"smiles": "Cc1cccc(NC(=O)c2nc(C)n(-c3ccc(F)c(Cl)c3)c2C)n1", "IC50": 14.5}
{"smiles": "Cc1c(C(=O)Nc2cc(Cl)ccn2)nn(C)c1-c1ccc(F)cc1", "IC50": 195}
{"smiles": "Cc1c(C(=O)Nc2ccnc(F)c2)nn(C)c1-c1ccc(F)cc1", "IC50": 41.6}
{"smiles": "Cc1ccnc(NC(=O)c2nn(C)c(-c3ccc(F)cc3)c2C)c1", "IC50": 82.3}
{"smiles": "Cc1cccc(NC(=O)c2nn(C)c(-c3cccc(Cl)c3)c2C)n1", "IC50": 4.7}
{"smiles": "Cc1cccc(NC(=O)c2nc(C)n(-c3ccc(F)cc3)c2C)n1", "IC50": 13}
{"smiles": "O=C(Nc1cccc(Cl)c1)c1noc2c1CCC2", "IC50": 63}
{"smiles": "Cc1c(C(=O)Nc2ccnc(Cl)c2)nn(C)c1-c1ccc(F)cc1", "IC50": 56.3}
{"smiles": "Cc1c(C(=O)Nc2ccnc(Cl)n2)nn(C)c1-c1ccc(F)cc1", "IC50": 7.1}
{"smiles": "Cc1nc(C(=O)Nc2ccnc(Cl)c2)c(C)n1-c1ccc(F)cc1", "IC50": 62}
{"smiles": "Cc1cccc(NC(=O)c2nn(C)c(OCc3ccc(F)cc3)c2C)n1", "IC50": 911}
{"smiles": "Cc1nc(C(=O)Nc2cccc(F)n2)c(C)n1-c1ccc(F)cc1", "IC50": 24.2}
{"smiles": "Cc1cccc(NC(=O)c2nn(C)c(-c3ccc(Cl)c(Cl)c3)c2C)n1", "IC50": 2.3}
{"smiles": "COc1ccc(-c2c(C)c(C(=O)Nc3cccc(C)n3)nn2C)cc1", "IC50": 17}
{"smiles": "Cc1nc(NC(=O)c2nc(C)n(-c3ccc(F)cc3)c2C)ccc1F", "IC50": 139}
{"smiles": "Cc1nc(NC(=O)c2nn(C)c(-c3ccc(F)cc3)c2C)ccc1F", "IC50": 28}
{"smiles": "Cc1cccc(NC(=O)c2nn(C)c(-c3ccc(F)cc3F)c2C)n1", "IC50": 3.7}
{"test_system": "not listed separately", "assay": "(§1) Half life in rat liver microsomes", "conditions": "liver microsomes", "units": {"half-life": "h"}}
{"smiles": "Cc1cccc(NC(=O)c2nn(C)c(-c3cc(F)cc(F)c3)c2C)n1", "half-life": 1.07}
{"smiles": "Cc1c(C(=O)Nc2cccc(Cl)n2)nn(C)c1-c1ccc(F)cc1", "half-life": 1.8}
{"smiles": "Cc1c(C(=O)Nc2ccnc(F)c2)nn(C)c1-c1ccc(F)cc1", "half-life": 1.9}
{"smiles": "Cc1c(C(=O)Nc2ccnc(Cl)n2)nn(C)c1-c1ccc(F)cc1", "half-life": "> 5"}
{"smiles": "Cc1nc(C(=O)Nc2cccc(F)n2)c(C)n1-c1ccc(F)cc1", "half-life": 1.13}
{"smiles": "Cc1cccc(NC(=O)c2nn(C)c(-c3ccc(Cl)c(Cl)c3)c2C)n1", "half-life": 2.47}
{"smiles": "COc1ccc(-c2c(C)c(C(=O)Nc3cccc(C)n3)nn2C)cc1", "half-life": 1.58}
{"smiles": "Cc1nc(NC(=O)c2nc(C)n(-c3ccc(F)cc3)c2C)ccc1F", "half-life": 0.733}
{"smiles": "Cc1cccc(NC(=O)c2nn(C)c(-c3ccc(F)cc3F)c2C)n1", "half-life": 1.27}
{"test_system": "not listed separately", "assay": "as §1", "conditions": "microsomes", "units": {"half-life": "h"}}
{"smiles": "Cc1cccc(NC(=O)c2nn(C)c(-c3ccc(F)c(F)c3)c2C)n1", "half-life": 2.48}
{"smiles": "Cc1nc(C(=O)Nc2ccc(F)cn2)c(C)n1-c1ccc(F)cc1", "half-life": 1.83}
{"smiles": "Cc1cccc(NC(=O)c2nn(C)c(-c3ccncc3)c2C)n1", "half-life": 0.617}
{"smiles": "Cc1cc(NC(=O)c2nn(C)c(-c3ccc(F)cc3)c2C)ccn1", "half-life": 1.27}
{"smiles": "Cc1cccc(NC(=O)c2nc(C)n(-c3ccc(F)c(Cl)c3)c2C)n1", "half-life": 1.45}
{"smiles": "Cc1c(C(=O)Nc2cc(Cl)ccn2)nn(C)c1-c1ccc(F)cc1", "half-life": 2.38}
{"smiles": "Cc1ccnc(NC(=O)c2nn(C)c(-c3ccc(F)cc3)c2C)c1", "half-life": 1.98}
{"smiles": "Cc1cccc(NC(=O)c2nn(C)c(-c3cccc(Cl)c3)c2C)n1", "half-life": 0.917}
{"smiles": "Cc1cccc(NC(=O)c2nc(C)n(-c3ccc(F)cc3)c2C)n1", "half-life": 1.77}
{"smiles": "Cc1c(C(=O)Nc2ccnc(Cl)c2)nn(C)c1-c1ccc(F)cc1", "half-life": 2.68}
{"smiles": "Cc1nc(C(=O)Nc2ccnc(Cl)c2)c(C)n1-c1ccc(F)cc1", "half-life": 1.57}
{"smiles": "Cc1nc(NC(=O)c2nn(C)c(-c3ccc(F)cc3)c2C)ccc1F", "half-life": 2.77}
{"test_system": "not listed separately", "assay": "(§2) Half life in mouse liver microsomes", "conditions": "liver microsomes", "units": {"half-life": "h"}}
{"smiles": "Cc1cccc(NC(=O)c2nn(C)c(-c3cc(F)cc(F)c3)c2C)n1", "half-life": 0.3}
{"smiles": "Cc1c(C(=O)Nc2cccc(Cl)n2)nn(C)c1-c1ccc(F)cc1", "half-life": 1.93}
{"smiles": "Cc1c(C(=O)Nc2ccnc(F)c2)nn(C)c1-c1ccc(F)cc1", "half-life": "> 5"}
{"smiles": "Cc1c(C(=O)Nc2ccnc(Cl)n2)nn(C)c1-c1ccc(F)cc1", "half-life": "> 5"}
{"smiles": "Cc1nc(C(=O)Nc2cccc(F)n2)c(C)n1-c1ccc(F)cc1", "half-life": 0.617}
{"smiles": "Cc1cccc(NC(=O)c2nn(C)c(-c3ccc(Cl)c(Cl)c3)c2C)n1", "half-life": 3.25}
{"smiles": "COc1ccc(-c2c(C)c(C(=O)Nc3cccc(C)n3)nn2C)cc1", "half-life": 1.18}
{"smiles": "Cc1nc(NC(=O)c2nc(C)n(-c3ccc(F)cc3)c2C)ccc1F", "half-life": 1.43}
{"smiles": "Cc1cccc(NC(=O)c2nn(C)c(-c3ccc(F)cc3F)c2C)n1", "half-life": 0.633}
{"test_system": "not listed separately", "assay": "as §2", "conditions": "microsomes", "units": {"half-life": "h"}}
{"smiles": "Cc1cccc(NC(=O)c2nn(C)c(-c3ccc(F)c(F)c3)c2C)n1", "half-life": 0.7}
{"smiles": "Cc1nc(C(=O)Nc2ccc(F)cn2)c(C)n1-c1ccc(F)cc1", "half-life": 0.533}
{"smiles": "Cc1cccc(NC(=O)c2nn(C)c(-c3ccncc3)c2C)n1", "half-life": 0.133}
{"smiles": "Cc1cc(NC(=O)c2nn(C)c(-c3ccc(F)cc3)c2C)ccn1", "half-life": 1.4}
{"smiles": "Cc1cccc(NC(=O)c2nc(C)n(-c3ccc(F)c(Cl)c3)c2C)n1", "half-life": 1.17}
{"smiles": "Cc1c(C(=O)Nc2cc(Cl)ccn2)nn(C)c1-c1ccc(F)cc1", "half-life": 0.4}
{"smiles": "Cc1ccnc(NC(=O)c2nn(C)c(-c3ccc(F)cc3)c2C)c1", "half-life": 0.167}
{"smiles": "Cc1cccc(NC(=O)c2nn(C)c(-c3cccc(Cl)c3)c2C)n1", "half-life": 0.533}
{"smiles": "Cc1cccc(NC(=O)c2nc(C)n(-c3ccc(F)cc3)c2C)n1", "half-life": 0.3}
{"smiles": "Cc1c(C(=O)Nc2ccnc(Cl)c2)nn(C)c1-c1ccc(F)cc1", "half-life": "> 5"}
{"smiles": "Cc1nc(C(=O)Nc2ccnc(Cl)c2)c(C)n1-c1ccc(F)cc1", "half-life": 5}
{"smiles": "Cc1nc(NC(=O)c2nn(C)c(-c3ccc(F)cc3)c2C)ccc1F", "half-life": 1.65}
{"test_system": "Mus musculus", "assay": "Antidepressant activity in ICR mouse assessed as decrease in immobility time at 10 mg/kg, po administered 1 hr before test measured for 4 mins following training for 2 mins by forced swimming test", "format": "functional", "design": "scale not given: the % may be the effect or the level left", "conditions": "not given", "summary_of_the_method": "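Mouse forced swim test: ICR mice dosed orally 1 h before testing; 2 min training, then immobility duration recorded over 4 min. Activity expressed as % decrease in immobility duration. Mean ± SEM, n = 8; Dunnett's multiple comparisons after one-way ANOVA (p < 0.05).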", "units": {"Activity": "%"}}
{"smiles": "Cc1cccc(NC(=O)c2nn(C)c(-c3ccc(F)c(F)c3)c2C)n1", "Activity": 58.8}
{"smiles": "Cc1c(C(=O)Nc2cccc(Cl)n2)nn(C)c1-c1ccc(F)cc1", "Activity": 12.6}
{"smiles": "Cc1c(C(=O)Nc2ccnc(F)c2)nn(C)c1-c1ccc(F)cc1", "Activity": 15.5}
{"smiles": "Cc1cccc(NC(=O)c2nc(C)n(-c3ccc(F)cc3)c2C)n1", "Activity": 52.1}
{"smiles": "Cc1nc(C#Cc2cccnc2)cs1", "Activity": 14}
{"smiles": "Cc1c(C(=O)Nc2ccnc(Cl)c2)nn(C)c1-c1ccc(F)cc1", "Activity": 39.1}
{"smiles": "Cc1c(C(=O)Nc2ccnc(Cl)n2)nn(C)c1-c1ccc(F)cc1", "Activity": 31.2}
{"smiles": "Cc1cccc(NC(=O)c2nn(C)c(-c3ccc(Cl)c(Cl)c3)c2C)n1", "Activity": 45.8}
{"smiles": "COc1ccc(-c2c(C)c(C(=O)Nc3cccc(C)n3)nn2C)cc1", "Activity": 14.4}
{"smiles": "Cc1cccc(NC(=O)c2nn(C)c(-c3ccc(F)cc3F)c2C)n1", "Activity": 25.7}
{"test_system": "not listed separately", "assay": "(§3) Half life in human liver microsomes", "conditions": "liver microsomes", "units": {"half-life": "h"}}
{"smiles": "Cc1cccc(NC(=O)c2nn(C)c(-c3cc(F)cc(F)c3)c2C)n1", "half-life": 0.533}
{"smiles": "Cc1c(C(=O)Nc2cccc(Cl)n2)nn(C)c1-c1ccc(F)cc1", "half-life": 1.92}
{"smiles": "Cc1c(C(=O)Nc2ccnc(F)c2)nn(C)c1-c1ccc(F)cc1", "half-life": "> 5"}
{"smiles": "Cc1c(C(=O)Nc2ccnc(Cl)n2)nn(C)c1-c1ccc(F)cc1", "half-life": "> 5"}
{"smiles": "Cc1nc(C(=O)Nc2cccc(F)n2)c(C)n1-c1ccc(F)cc1", "half-life": 1.6}
{"smiles": "Cc1cccc(NC(=O)c2nn(C)c(-c3ccc(Cl)c(Cl)c3)c2C)n1", "half-life": 1.78}
{"smiles": "COc1ccc(-c2c(C)c(C(=O)Nc3cccc(C)n3)nn2C)cc1", "half-life": "> 5"}
{"smiles": "Cc1nc(NC(=O)c2nc(C)n(-c3ccc(F)cc3)c2C)ccc1F", "half-life": 1}
{"smiles": "Cc1cccc(NC(=O)c2nn(C)c(-c3ccc(F)cc3F)c2C)n1", "half-life": 1.12}
{"test_system": "not listed separately", "assay": "as §3", "conditions": "microsomes", "units": {"half-life": "h"}}
{"smiles": "Cc1cccc(NC(=O)c2nn(C)c(-c3ccc(F)c(F)c3)c2C)n1", "half-life": 0.767}
{"smiles": "Cc1nc(C(=O)Nc2ccc(F)cn2)c(C)n1-c1ccc(F)cc1", "half-life": "> 5"}
{"smiles": "Cc1cccc(NC(=O)c2nn(C)c(-c3ccncc3)c2C)n1", "half-life": 0.7}
{"smiles": "Cc1cc(NC(=O)c2nn(C)c(-c3ccc(F)cc3)c2C)ccn1", "half-life": 1.28}
{"smiles": "Cc1cccc(NC(=O)c2nc(C)n(-c3ccc(F)c(Cl)c3)c2C)n1", "half-life": 1.27}
{"smiles": "Cc1c(C(=O)Nc2cc(Cl)ccn2)nn(C)c1-c1ccc(F)cc1", "half-life": 2.1}
{"smiles": "Cc1ccnc(NC(=O)c2nn(C)c(-c3ccc(F)cc3)c2C)c1", "half-life": 1.52}
{"smiles": "Cc1cccc(NC(=O)c2nn(C)c(-c3cccc(Cl)c3)c2C)n1", "half-life": 2}
{"smiles": "Cc1cccc(NC(=O)c2nc(C)n(-c3ccc(F)cc3)c2C)n1", "half-life": 0.733}
{"smiles": "Cc1c(C(=O)Nc2ccnc(Cl)c2)nn(C)c1-c1ccc(F)cc1", "half-life": "> 5"}
{"smiles": "Cc1nc(C(=O)Nc2ccnc(Cl)c2)c(C)n1-c1ccc(F)cc1", "half-life": 3.75}
{"smiles": "Cc1nc(NC(=O)c2nn(C)c(-c3ccc(F)cc3)c2C)ccc1F", "half-life": 3.55}
